Assay results published in ChEMBL document CHEMBL3232782, “1,2,3,4,8,9,10,11-octahydrobenzo[j]phenanthridine-7,12-diones as new leads against Mycobacterium tuberculosis” (J Med Chem, 2014).
In brackets after ≈: the same amount, converted by molar mass. Activity calls are given as the source filed them. No cut-off for these calls is given here.

Legend:
[1] = system: Mycobacterium tuberculosis; assay: Antimycobacterial activity against Mycobacterium tuberculosis H37Rv expressing luciferase infected in mouse J774A1 cells assessed as inhibition of replication at 0.25 uM measured after 1 to 4 days by luminescence assay; format: functional; settings: J774.A1
Method in brief: (§1)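 J774 A.1 cells (40 000/well) were infected with H37Rv lux at MOI 0.1 in DMEM with penicillin/fungizone and no gentamicin. Serial compound dilutions were added, with treatment starting 24 h post infection. Extracellular bacteria were removed by washes and 1 h 1% gentamicin. Cells were lysed with 1% Triton X-100 and luminescence read with n-decanal. Reduction in RLU versus untreated; INH 0.1 μM control.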

[2] = Genotoxicity in mouse J774A1 cells assessed as DNA strand breaks at 0.25 to 5 uM after 24 hrs by Comet assay; format: toxicity, cell-based; settings: j774.a1, 24 h
Method in brief: (§2)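 J774 A.1 cells (100 000/well) were exposed to compound serial dilutions in DMEM + 10% FCS for 24 h at 37 °C, 5% CO2. Alkaline comet assay: cells embedded in low-melt agarose, lysed, electrophoresed 20 min at 300 mA, neutralized and stained with gel red. The % tail DNA of 200 nuclei was scored by fluorescence microscopy. Mann–Whitney U test.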

[3] = system: Mycobacterium tuberculosis; assay: Antimycobacterial activity against Mycobacterium tuberculosis H37Rv expressing luciferase assessed as growth inhibition at 100 uM preincubated with liver S9 fraction for 15 mins followed by incubation with parasite and measured after 6 days by luminometry; format: functional, organism-based
Method in brief: (§3)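 Compounds (100 μM) were preincubated with NADPH/G-6-P-conditioned liver S9 at 37 °C, 5% CO2 for 15 or 30 min. They were then serially diluted and tested against luminescent H37Rv in 7H9 + 10% FCS. Luminescence was read after 6 days with n-decanal.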

[4] = system: Mycobacterium tuberculosis; assay: Antimycobacterial activity against Mycobacterium tuberculosis Beijing 17919 expressing luciferase assessed as growth inhibition after 6 days by luminometry; format: functional; settings: Beijing 17919, 144 h
Method in brief: (§4)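 Strains carried pSMT1 luxAB reporter plasmid. DMSO stocks 10 mM, serially diluted in 7H9 + 10% FCS, triplicate wells. Filtered bacterial suspension at 50 000 RLU/mL. Luminescence read after 6 days using 1% n-decanal substrate. […] Growth temperatures: M.tb 37 °C; M. avium and M. bovis 39 °C.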

[5] = system: Mycobacterium tuberculosis; assay: Antimycobacterial activity against Mycobacterium tuberculosis H37Rv expressing luciferase infected in mouse J774A1 cells assessed as inhibition of replication at 0.50 uM measured after 1 to 4 days by luminescence assay; format: functional; settings: J774.A1; method in brief: as §1
[6] = Selectivity index, ratio of IC50 for mouse J774A1 cells to MIC for Mycobacterium tuberculosis H37Rv expressing luciferase infected in mouse J774A1 cells; format: toxicity, cell-based, J774.A1; settings: read-out: Selectivity Index
Method in brief: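 SI = neutral red IC50 in J774 A.1 cells (24 h) divided by the intracellular MIC. The intracellular MIC came from luminescent H37Rv in infected J774 A.1 macrophages after 3 days of treatment starting 24 h post infection, with lysate luminescence measured using n-decanal.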

[7] = Selectivity ratio of IC90 for Mycobacterium ulcerans 1615 to IC90 for Mycobacterium tuberculosis; format: functional
[8] = system: Mycobacterium avium subsp. paratuberculosis; assay: Antimycobacterial activity against Mycobacterium avium subsp. paratuberculosis ATCC 19698 expressing luciferase assessed as growth inhibition after 6 days by luminometry; format: functional; settings: ATCC 19698, 144 h; method in brief: as §4
[9] = system: Mycobacterium tuberculosis; assay: Antimycobacterial activity against Mycobacterium tuberculosis H37Rv expressing luciferase infected in mouse J774A1 cells assessed as inhibition of replication at 0.03 to 0.05 uM measured after 1 to 4 days by luminescence assay; format: functional, organism-based; settings: J774.A1; method in brief: as §1
[10] = system: Mycobacterium tuberculosis; assay: Antimycobacterial activity against Mycobacterium tuberculosis H37Rv expressing luciferase assessed as growth inhibition preincubated with liver S9 fraction for 30 mins followed by incubation with parasite and measured after 6 days by luminometry; format: functional; method in brief: as §3
[11] = Cytotoxicity against mouse J774A1 cells assessed as cell viability after 24 hrs by Trypan blue exclusion assay; format: cell-based; settings: J774.A1, 24 h
[12] = system: Mycobacterium tuberculosis; assay: Antimycobacterial activity against Mycobacterium tuberculosis H37Rv expressing luciferase assessed as growth inhibition after 6 days by luminometry; format: functional; settings: 144 h; method in brief: as §4
[13] = Selectivity index, ratio of IC50 for mouse J774A1 cells to MIC for Mycobacterium tuberculosis H37Rv expressing luciferase; format: toxicity, cell-based, J774.A1; settings: read-out: Selectivity Index
Method in brief: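 SI = IC50/MIC. IC50 came from a neutral red uptake assay on J774 A.1 cells after 24 h exposure in DMEM + 10% FCS, with OD 530 nm. […] Both were from triplicate cultures.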

[14] = system: Mycobacterium tuberculosis; assay: Antimycobacterial activity against Mycobacterium tuberculosis H37Rv expressing luciferase infected in mouse J774A1 cells assessed as inhibition of replication measured after 1 to 4 days by luminescence assay; format: functional, J774.A1; method in brief: as §1
[15] = Antimycobacterial activity against Mycobacterium avium subsp. avium ATCC 15769 expressing luciferase assessed as growth inhibition after 6 days by luminometry; format: functional; settings: ATCC 15769, 144 h; method in brief: as §4
[16] = Genotoxicity in mouse J774A1 cells assessed as DNA strand breaks at 0.25 to 50 uM after 24 hrs by Comet assay; format: toxicity, cell-based; settings: j774.a1, 24 h; method in brief: as §2

| SMILES | IC50 [11] [µM] | MIC99 [12] [µM] | selectivity ratio [13] | further results |
| --- | --- | --- | --- | --- |
| CCOC(=O)C1CCc2ncc3c(c2C1)C(=O)C1=C(C3=O)C2CCC1C2 (stereo not given) | 8.49 | 0.22 (≈ 0.0773 µg/mL) | 38.6 | inhibition at 0.25 µM [1]: 63.9%; Activity [2]: Non-toxic; growth inhibition (GI) [3]: Active; MIC [4]: 0.14 µM (≈ 0.0492 µg/mL); inhibition at 0.5 µM [5]: 86.7%; selectivity ratio [6]: 10.8; Selectivity ratio [7]: 50; MIC [8]: 0.44 µM (≈ 0.155 µg/mL); growth inhibition (GI) [9]: inactive; MIC [10]: 0.66 µM (≈ 0.232 µg/mL); MIC [14]: 2.38 µM (≈ 0.836 µg/mL); MIC [15]: 1.22 µM (≈ 0.429 µg/mL) |
| Cc1nc2c(c3c1C(=O)c1ccccc1C3=O)CCCC2 | 10.9 | 17.8 (≈ 4.93 µg/mL) | 0.61 | – |
| CC1CCCc2c1ncc1c2C(=O)c2ccccc2C1=O (stereo not given) | 14.9 | 14.4 (≈ 4 µg/mL) | 1.03 | – |
| CC1CCc2c(ncc3c2C(=O)c2ccccc2C3=O)C1 (stereo not given) | 8.13 | 5.3 (≈ 1.47 µg/mL) | 1.53 | – |
| CC(C)(C)C1CCc2ncc3c(c2C1)C(=O)C1=C(C3=O)C2CCC1O2 (stereo not given) | 53.2 | 7.21 (≈ 2.43 µg/mL) | 7.38 | – |
| Cc1nc2c(c3c1C(=O)c1ccccc1C3=O)CCCC2C (stereo not given) | 30.8 | 17.7 (≈ 5.15 µg/mL) | 1.74 | – |
| Cc1ccc2c3c(cnc2c1)C(=O)c1ccccc1C3=O | 3.21 | – | 15 | MIC [12]: 0.64 µM (≈ 0.175 µg/mL) |
| NNC(=O)c1ccncc1 [ISONIAZID] | > 100 | 0.13 (≈ 0.0178 µg/mL) | > 769 | MIC [4]: 0.09 µM (≈ 0.0123 µg/mL); MIC [8]: 0.99 µM (≈ 0.136 µg/mL); MIC [15]: 0.76 µM (≈ 0.104 µg/mL) |
| CC(C)(C)C1CCc2ncc3c(c2C1)C(=O)C1=C(C3=O)C2CCC1C2 (stereo not given) | 51.4 | 0.59 (≈ 0.198 µg/mL) | 87 | inhibition at 0.25 µM [1]: 43.8%; growth inhibition (GI) [3]: Active; Activity [16]: Non-toxic; MIC [4]: 0.33 µM (≈ 0.111 µg/mL); inhibition at 0.5 µM [5]: 52.6%; selectivity ratio [6]: 20.7; Selectivity ratio [7]: 6; MIC [8]: 0.69 µM (≈ 0.231 µg/mL); growth inhibition (GI) [9]: inactive; MIC [10]: 1.05 µM (≈ 0.352 µg/mL); MIC [14]: 2.48 µM (≈ 0.832 µg/mL); MIC [15]: 0.8 µM (≈ 0.268 µg/mL) |
| CC(C)(C)C1CCc2ncc3c(c2C1)C(=O)C1=C(C3=O)C2CCC1CC2 (stereo not given) | 22.9 | 8.56 (≈ 2.99 µg/mL) | 2.68 | – |
| CO[C@H]1/C=C/O[C@@]2(C)Oc3c(C)c(O)c4c(O)c(c(/C=N/N5CCN(C)CC5)c(O)c4c3C2=O)NC(=O)/C(C)=C\C=C\[C@H](C)[C@H](O)[C@@H](C)[C@@H](O)[C@@H](C)[C@H](OC(C)=O)[C@@H]1C [RIFAMPIN] | > 100 | 0.19 (≈ 0.156 µg/mL) | > 526 | – |
| CC(C)(C)OC(=O)N1CCc2ncc3c(c2C1)C(=O)C1=C(C3=O)C2CCC1C2 (stereo not given) | 7.33 | 12.9 (≈ 4.9 µg/mL) | 0.57 | – |
| O=C1c2ccccc2C(=O)c2c1cnc1c2CCCC1 | 7.34 | 9.88 (≈ 2.6 µg/mL) | 0.74 | – |
| CCOC(=O)C1CCc2ncc3c(c2C1)C(=O)C1=C(C3=O)C2CCC1CC2 (stereo not given) | 49.8 | 0.26 (≈ 0.095 µg/mL) | 191 | inhibition at 0.25 µM [1]: 55.8%; growth inhibition (GI) [3]: Active; Activity [16]: Non-toxic; MIC [4]: 0.16 µM (≈ 0.0585 µg/mL); inhibition at 0.5 µM [5]: 94.3%; selectivity ratio [6]: 79.3; Selectivity ratio [7]: 10; MIC [8]: 0.21 µM (≈ 0.0767 µg/mL); growth inhibition (GI) [9]: inactive; MIC [10]: 0.65 µM (≈ 0.238 µg/mL); MIC [14]: 2.41 µM (≈ 0.881 µg/mL); MIC [15]: 0.37 µM (≈ 0.135 µg/mL) |
| Cc1nc2c(c3c1C(=O)c1ccccc1C3=O)CCC(C)C2 (stereo not given) | 25.7 | 9.85 (≈ 2.87 µg/mL) | 2.61 | – |
| CC1CCc2ncc3c(c2C1)C(=O)c1ccccc1C3=O (stereo not given) | 1.31 | 9.61 (≈ 2.67 µg/mL) | 0.14 | – |
| CC(C)(C)C1CCc2ncc3c(c2C1)C(=O)c1ccccc1C3=O (stereo not given) | 11.5 | 9.64 (≈ 3.08 µg/mL) | 1.19 | – |
